Data as given in ChEMBL document CHEMBL1138889, “Development of N-2,4-pyrimidine-N-phenyl-N'-phenyl ureas as inhibitors of tumor necrosis factor alpha (TNF-alpha) synthesis. Part 1” (Bioorg Med Chem Lett, 2006).

Key:
[1] = biological target: T1, Mitogen-activated protein kinase 14 (Homo sapiens, UniProt Q16539); assay: Inhibition of LPS-stimulated TNFalpha production in human THP1 cells; format: functional, cell-based, THP-1
In short: (§1)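 THP-1 human monocytic cells, in duplicate cultures, were preincubated with or without inhibitor for 15 min. TNF-α release was then stimulated with LPS at 1 µg/ml final. Secreted TNF-α was quantified by ELISA 4 h after stimulation. Cell viability after the 4 h incubation was assessed by MTS assay.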

[2] = biological target: T1, Mitogen-activated protein kinase 14; assay: Inhibition of LPS-stimulated TNFalpha production in human THP1 cells at 1 uM; format: functional, cell-based; conditions: THP-1; in short: as §1

T1 sequence (Q16539 whole entry): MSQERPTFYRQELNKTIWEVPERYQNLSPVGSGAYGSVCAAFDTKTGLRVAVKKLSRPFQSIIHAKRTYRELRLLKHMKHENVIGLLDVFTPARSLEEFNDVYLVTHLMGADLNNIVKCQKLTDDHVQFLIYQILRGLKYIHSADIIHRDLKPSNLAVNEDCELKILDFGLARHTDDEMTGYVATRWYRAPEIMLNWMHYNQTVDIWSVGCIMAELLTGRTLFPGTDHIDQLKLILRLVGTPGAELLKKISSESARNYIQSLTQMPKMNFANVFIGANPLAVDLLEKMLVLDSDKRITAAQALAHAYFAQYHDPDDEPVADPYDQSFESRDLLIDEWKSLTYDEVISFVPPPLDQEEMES

| IC50 [1] [nM] | inhibition [2] [%] | Compound |
| --- | --- | --- |
| 3100 |  | COC[C@H](C)Nc1nccc(N(C(=O)Nc2ccccc2Cl)c2ccc(F)cc2)n1 |
| > 5000 |  | CN1CCN(c2nccc(N(C(=O)Nc3ccccc3Cl)c3ccc(F)cc3)n2)CC1 |
| 3610 |  | CCOC(=O)N1CCC(Nc2nccc(N(C(=O)Nc3ccccc3Cl)c3ccc(F)cc3)n2)CC1 |
| 2880 |  | COC[C@H](C)Nc1nccc(N(C(=O)Nc2ccccc2F)c2ccc(F)cc2)n1 |
| 3650 |  | COC[C@H](C)Nc1nccc(N(C(=O)Nc2ccccc2C)c2ccc(F)cc2)n1 |
| > 5000 |  | C[C@H](Nc1nccc(N(C(=O)Nc2ccccc2Cl)c2ccc(F)cc2)n1)c1ccccc1 (stereo in doubt; 5i) |
| 1420 |  | CCCS(=O)(=O)N1CCC(Nc2nccc(N(C(=O)Nc3ccccc3Cl)c3ccc(F)cc3)n2)CC1 |
| 539 |  | O=C(Nc1ccccc1Cl)N(c1ccc(F)cc1)c1ccnc(NC2CCOCC2)n1 |
| 122 |  | C[C@H](Nc1nccc(N(C(=O)Nc2ccccc2Cl)c2ccc(F)cc2)n1)C(C)(C)O |
| 843 |  | C[C@H](Nc1nccc(N(C(=O)Nc2ccccc2Cl)c2ccc(F)cc2)n1)c1ccccc1 (stereo in doubt; 5h) |
| > 5000 |  | O=C(Nc1ccccc1Cl)N(c1ccc(F)cc1)c1ccnc(N2CCOCC2)n1 |

More lines, now with the values behind:

| Compound | IC50 [1] [nM] | inhibition [2] [%] |
| --- | --- | --- |
| Cc1ccccc1NC(=O)N(c1ccc(F)cc1)c1ccnc(N[C@@H](C)C(C)(C)O)n1 | 176 |  |
| COC[C@H](C)Nc1nccc(N(C(=O)Nc2ccccc2Cl)c2ccc(N(C)C)cc2)n1 | > 5000 |  |
| C[C@H](Nc1nccc(N(C(=O)Nc2ccccc2Cl)c2cccc(F)c2)n1)c1ccccc1 | 6160 |  |
| C[C@H](Nc1nccc(N(C(=O)Nc2c(Cl)cccc2Cl)c2ccc(F)cc2)n1)C(C)(C)O |  | 63 |
| COc1ccc(N(C(=O)Nc2ccccc2Cl)c2ccnc(N[C@@H](C)C(C)(C)O)n2)cc1 | 92 |  |
| C[C@H](Nc1nccc(N(C(=O)Nc2ccccc2Cl)c2ccccc2)n1)C(C)(C)O | 718 |  |
| COC[C@H](C)Nc1nccc(N(C(=O)Nc2ccccc2C)c2ccccc2)n1 | 1000 |  |
| COC[C@H](C)Nc1nccc(N(C(=O)Nc2ccc(C(F)(F)F)cc2)c2ccc(F)cc2)n1 | > 5000 |  |
| COCC(C)Nc1nccc(N(N)C(=O)Nc2ccccc2Cl)n1 (single isomer, unassigned) | > 5000 |  |
| COC[C@H](C)Nc1nccc(N(C)C(=O)Nc2ccccc2C)n1 | > 5000 |  |
| COc1ccc(N(C(=O)Nc2ccccc2C)c2ccnc(N[C@@H](C)C(C)(C)O)n2)cc1 | 135 |  |
| Cc1ccccc1NC(=O)N(c1ccc(N(C)C)cc1)c1ccnc(N[C@@H](C)c2ccccc2)n1 | > 5000 |  |
